# GPR7 antag = blocks human GPR7 receptor signaling; GPR7-expressing cells, fluorescence antagonist assay; P48145; actives 1.1% (n = 290,000); inhibition, % at 4.4 µM; in the data active = inhibition above about 16%, passing the limit was not always enough;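 also: cells stimulated with the agonist NPW; 0% = agonist with vehicle and 100% = vehicle without agonist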
# OX1R antag-1 = blocks the human orexin 1 receptor; O43613; OX1R-expressing cells, FRET antagonist read-out; inhibition, % at 6.6 µM; actives 1.8% (n = 330,000); AID 485270; in the data active = inhibition mostly above about 38%, no sharp cut-off; inactive = mostly below about 40%;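 also: 0% = agonist challenge alone and 100% = reference antagonist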
# Target sequence (O43613 whole entry, looked up): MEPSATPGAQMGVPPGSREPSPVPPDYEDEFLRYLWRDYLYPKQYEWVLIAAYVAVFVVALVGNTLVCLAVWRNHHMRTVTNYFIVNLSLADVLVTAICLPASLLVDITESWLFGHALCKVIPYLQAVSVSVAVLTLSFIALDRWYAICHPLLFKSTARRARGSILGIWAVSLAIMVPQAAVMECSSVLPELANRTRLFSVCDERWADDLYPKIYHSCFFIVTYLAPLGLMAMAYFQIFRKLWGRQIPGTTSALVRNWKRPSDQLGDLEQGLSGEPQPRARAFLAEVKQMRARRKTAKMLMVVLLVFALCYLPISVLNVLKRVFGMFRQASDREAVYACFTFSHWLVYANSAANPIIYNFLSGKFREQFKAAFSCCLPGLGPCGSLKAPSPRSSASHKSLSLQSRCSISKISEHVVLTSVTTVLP
# CHO parental Ca = counter-screen: ATP calcium response change in parental CHO cells. actives 0.63% (n = 330,000). inhibition, % at 5.6 µM. parental CHO-K1, ATP-induced calcium, Fluo-8 fluorescence;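 active = inhibition above that plate's mean sample inhibition plus 3 SD, cut at about 26% in these data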;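 also: 0% = ATP-challenged DMSO wells and 100% = DMSO wells without ATP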
#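 Test system: untransfected parental CHO cell line; also added: ATP stimulus; dosing: 5.6 µM, single dose; signal: calcium-sensitive Fluo-8 fluorescence; measure: percent inhibition of ATP-evoked calcium rise, normalized to controls; benchmarks: low control ATP plus DMSO, high control DMSO only; replication: one well per compound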
# TAAR1 antagonist = human TAAR1 antagonism; AID 624466; inhibition, % at 3 µM; CHO RD-HGA16 TAAR1, Fluo-8 calcium fluorescence, antagonist; actives 1.5% (n = 360,000);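 active = inhibition above a per-plate cutoff, the mean inhibition of test compounds on that plate plus 3 SD, cut at about 49% in these data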;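 also: 0% = DMSO plus EC80 beta-PEA response and 100% = DMSO alone without agonist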
#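 Test system – hTAAR1-expressing CHO RD-HGA16 cells, Gα16-coupled · Reagent – β-PEA at EC80 concentration, post-compound challenge · Compound dosing – 3 µM, single point · Timing – 140 s kinetic read after compound, 140 s after agonist · Detection – Fluo-8 intracellular calcium dye fluorescence, real-time kinetic reads · Control set – DMSO and EC80 PEA controls · Repeats – n of 1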
# TAAR1 agonist = human TAAR1 agonism. actives 0.99% (n = 360,000). CHO RD-HGA16 TAAR1, Fluo-8 calcium fluorescence; vehicle wells 0%, saturating PEA agonist 100%. Q96RJ0. activation, % at 3 µM;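 active = activation above the mean activation of all test compounds in the run plus 3 SD, cut at about 38% in these data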
#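 Test system: RD-HGA16 (CHO) cells co-expressing Gα16 and hTAAR1; dosing: one-point dosing at 3 µM (nominal); timing: 17-24 h seeding, 75 min 37 °C dye, 30 min RT; signal: kinetic Fluo-8 calcium fluorescence; read-out basis: % activation relative to PEA EC100 response; controls: DMSO and PEA EC100; replicates: n 1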
# OX1R antag-2 = human HCRTR1 antagonism. O43613. CHO/OX1R cells, Fluo-8 calcium fluorescence, orexin A. inhibition, % at 5 µM. actives 0.43% (n = 330,000). AID 434989;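 active = inhibition above its plate's threshold, mean inhibition of all tested compounds on the plate plus 3 SD, cut at about 37% in these data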;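 also: 0% = orexin A challenge wells and 100% = SB-334867-A antagonist wells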
# GPR7 antag cf = confirmation of human GPR7 antagonists | shares compounds with GPR7 antag | GPR7-expressing cells, calcium fluorescence antagonist mode | inhibition, % at 4.4 µM | actives 52% (n = 2,400) | AID 1952; in the data active = inhibition above about 24%;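 also: stimulated with the GPR7 agonist NPW; 0% = agonist plus vehicle and 100% = vehicle alone without agonist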
# MCHR1 antagonist = antagonizes human MCHR1, a GPR7 antagonist counter-screen | shares compounds with GPR7 antag | AID 2148 | inhibition, % at 4.4 µM | actives 62% (n = 2,400) | MCHR1-expressing cells, fluorescence antagonist assay; in the data active = inhibition above about 22%;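 also: 0% = vehicle with agonist and 100% = vehicle without agonist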
# Active calls of the source: *; nt = no result given. Most compounds without a hit are left out; they make up all but 4.5% or so of the library.
SMILES,GPR7 antag,OX1R antag-1,CHO parental Ca,TAAR1 antagonist,TAAR1 agonist,OX1R antag-2,GPR7 antag cf,MCHR1 antagonist
CCNC(=O)C[C@@H]1CC[C@@H]2NC[C@@H](O)COC[C@H]2O1,nt,nt,nt,-12,2,nt,nt,nt
COC(=O)CCC[C@H](C)[C@@H](NS(=O)(=O)c1ccc(C)cc1)C(C)(C)C,nt,nt,nt,-16,-2,nt,nt,nt
COc1ccc(S(=O)(=O)N2CCCCCC2)cc1C(=O)N1CCN(c2ccccc2O)CC1,nt,11,-18,10,2,-32,nt,nt
Cc1ccc(NC2CCCN(C(=O)CSc3ccncc3)C2)cc1C (configuration not stated),-6,nt,nt,-14,-1,nt,nt,nt
O=C(CSc1ncnc2scc(-c3ccccc3)c12)N1CCN(c2ccccc2F)CC1,27*,17,-9,20,0,-29,25*,34*
CCc1ccc(Nc2n[n+](-c3ccccc3)c(-c3ccc(N(CC)CC)cc3)s2)cc1,62*,25,45*,50*,50*,29,88*,83*
Cc1ccccc1NC(=O)c1cccc(C(=O)Nc2ccccc2C)n1,33*,6,-23,20,3,-39,11,37*
O=C(NC(=S)Nc1cccc([N+](=O)[O-])c1)C1CCCCC1,32*,7,-17,-2,1,-36,33*,39*
Cn1cccc1/C=C(/C#N)c1ccc(F)cc1,26*,30,14,27,-3,-2,0,9
Cc1cc(C)n(-c2ccc(C(=O)Nc3ccc(S(=O)(=O)NCc4ccco4)cc3)cc2)n1,45*,29,30,62*,15,28,67*,70*
COc1ccc(NC(=O)CNC(=O)c2nn(-c3ccc(OC)c(OC)c3)c(=O)c3ccccc23)c(OC)c1,-15,4,-19,41,17,-27,nt,nt
OC1C2COC(O2)C2OC(c3ccccc3)OC12 (configuration not stated),nt,nt,nt,-3,0,nt,nt,nt
NS(=O)(=O)c1cc(C(=O)OCC(=O)c2ccccc2)c(Cl)cc1Cl,22*,19,-14,11,7,-18,18,0
CN(Cc1ccccc1)C(=O)[C@@H]1CCCN1C(=O)OC(C)(C)C,nt,nt,nt,-24,1,nt,nt,nt
CC(C(=O)NCCCc1ccccc1)c1ccc([N+](=O)[O-])cc1 (configuration not stated),22*,7,1,3,17,-8,33*,58*
C[C@@H]1CN([C@@H](C)CO)C(=O)CCCn2nncc2CO[C@H]1CN(C)S(=O)(=O)c1cccc(F)c1,nt,nt,nt,-10,3,nt,nt,nt
O=S1(=O)N[C@@H](Cc2ccccc2)COc2cccc(N3CCC[C@@H]3CO)c21,nt,nt,nt,-5,11,nt,nt,nt
Nc1ccc(Cn2ccc3c4c(N)nc(N)nc4ccc32)cc1,nt,nt,nt,-29,3,nt,nt,nt
O=C(Nc1cccc(Cl)c1)Nc1cccc(Cl)c1,21*,92*,74*,42,15,39*,46*,64*
CN(CCOc1ccc(Cl)cc1)CC(=O)Nc1ccc(OC(F)F)cc1,39*,-4,-9,7,-1,-19,10,15
COc1ccccc1-c1noc(CCC(=O)Nc2cc(C(F)(F)F)ccc2Cl)n1,23*,24,13,2,24,6,15,32*
COc1cc(/C=C/C(=O)OCC(=O)Nc2ccccc2Sc2ccc(Cl)cc2)ccc1O,-3,34,62*,41,1,28,nt,nt
COC(=O)c1ccc(CSCc2ccc(C#N)cc2)cc1,48*,4,10,nt,nt,-14,55*,56*
Cc1noc(C)c1C(=O)Nc1cc(S(=O)(=O)N2CCCCC2)ccc1N(C)C,nt,nt,nt,-38,-2,nt,nt,nt
O=C(NCc1ccco1)c1cc(-c2ccccc2)nc2ccccc12,-1,42,-25,47,8,-30,nt,nt
SMILES,GPR7 antag,OX1R antag-1,CHO parental Ca,TAAR1 antagonist,TAAR1 agonist,OX1R antag-2,GPR7 antag cf,MCHR1 antagonist
COc1ccc(-c2onc(C)c2-c2cnn(-c3ccccc3)c2)c(O)c1C,32*,20,-13,-4,-1,-30,25*,34*
Cc1cc(NC(=O)NN2CCOCC2)nn1-c1c(Cl)cccc1Cl,-6,6,-4,-26,1,-15,nt,nt
O=C(NCCN1CCOCC1)c1cc(Cl)ccc1[N+](=O)[O-],-10,51,-3,-4,-1,8,nt,nt
O=C(O)CCn1c(=O)[nH]c(=O)n(CCC(=O)O)c1=O,24*,10,-10,-6,12,-16,-2,-7
Cc1cc(C)n2nc(CC#N)c(C#N)c2n1,1,27,4,5,0,8,nt,nt
CSc1nccc(-c2nn(-c3ccc(C)cc3)ccc2=O)n1,10,32,-4,2,6,-11,nt,nt
COc1cc2c(c(OC)c1OC)-c1ccc(SC)c(=O)cc1C(NC=O)CC2 (configuration not stated),nt,nt,nt,-8,1,nt,nt,nt
COc1ccc(-c2cc(NC(C)=O)c3ncc(-c4ccc(OC)c(OC)c4)n3c2)cc1OC,nt,nt,nt,-1,2,nt,nt,nt
CCCN(CCC)C1=CC(=[N+]2CCCC2)CC(C)(C)C1,52*,10,-2,13,1,-15,58*,51*
CC(C)C(=O)Nc1ccc(C(=O)Nc2ccc(S(=O)(=O)N3CCOCC3)cc2)cc1,-15,4,-12,nt,nt,-3,nt,nt
O=C(Nc1ccc(S(=O)(=O)N2CCCCC2)cc1)c1ccc(CN2CCc3ccccc3C2)cc1,25*,16,47*,4,5,-10,49*,57*
COc1ccc(C2C(Oc3ccccc3C)C(=O)N2Cc2ccc(F)cc2)cc1OC (configuration not stated),28*,36,-8,32,1,-16,16,20
CN(CC(=O)Nc1ccccc1Br)C(=O)CCc1ccccc1,23*,17,-2,-12,3,1,2,-9

# Source: PubChem BioAssay
